Consider 38 molecules from ChEMBL document CHEMBL3871271, “Novel bis-arylalkylamines as myeloperoxidase inhibitors: Design, synthesis, and structure-activity relationship study” (Eur J Med Chem, 2016).

One experiment concerns the target T1, Myeloperoxidase (Homo sapiens, UniProt P05164).
T1 sequence (P05164 whole entry): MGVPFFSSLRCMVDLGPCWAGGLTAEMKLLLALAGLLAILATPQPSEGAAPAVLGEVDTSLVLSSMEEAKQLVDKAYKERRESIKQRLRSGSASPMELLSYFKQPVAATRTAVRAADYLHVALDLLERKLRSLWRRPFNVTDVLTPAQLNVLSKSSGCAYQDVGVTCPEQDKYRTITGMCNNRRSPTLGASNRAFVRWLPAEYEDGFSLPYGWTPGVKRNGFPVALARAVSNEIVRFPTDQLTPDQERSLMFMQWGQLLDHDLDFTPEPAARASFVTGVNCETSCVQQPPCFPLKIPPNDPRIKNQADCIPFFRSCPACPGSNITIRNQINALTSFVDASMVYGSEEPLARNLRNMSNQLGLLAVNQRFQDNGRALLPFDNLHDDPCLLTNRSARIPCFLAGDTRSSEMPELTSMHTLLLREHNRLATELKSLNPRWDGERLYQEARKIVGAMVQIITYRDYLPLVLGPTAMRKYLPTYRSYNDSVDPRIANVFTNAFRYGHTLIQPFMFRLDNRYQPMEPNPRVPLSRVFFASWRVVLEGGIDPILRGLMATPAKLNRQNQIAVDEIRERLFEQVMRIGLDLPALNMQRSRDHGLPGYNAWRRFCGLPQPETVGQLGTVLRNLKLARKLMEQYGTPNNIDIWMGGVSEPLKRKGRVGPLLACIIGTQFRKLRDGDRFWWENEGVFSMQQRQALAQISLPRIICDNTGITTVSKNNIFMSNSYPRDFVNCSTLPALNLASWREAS
The experiment is described as follows: Inhibition of MPO chlorination activity (unknown origin) assessed as taurine chloramine formation after 5 mins in presence of H2O2/Cl- by HTS method. The method in brief:
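Recombinant MPO (40 nM) in 10 mM phosphate buffer pH 7.4 with 300 mM NaCl and 15 mM taurine, inhibitor up to 20 μM, 37 °C. Started with H2O2 (100 μM), stopped after 5 min with catalase. Taurine chloramine read with thionitrobenzoic acid at 412 nm. IC50 taken from the concentration curve, no H2O2 = 100% inhibition, no inhibitor = 0%.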

A short description of experiment [1]: Redox potential of compound in Ag/AgCl-NaCl containing phosphate buffer assessed as one electron redox potential at 1 10^-4M by cyclic voltammetric analysis. The procedure, abridged: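 Cyclic voltammetry at 25 ± 2 °C in a three-electrode cell: glassy carbon working, platinum wire auxiliary, Ag/AgCl (3 M NaCl) reference. Inhibitor 1×10^-4 M in 0.1 M phosphate buffer pH 7.4. Single cycle at 100 mV s⁻¹. E°′ converted to NHE by adding +198 mV.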

Experiment [2] addresses Sodium-dependent serotonin transporter (Homo sapiens, UniProt P31645). In words: Inhibition of human SERT expressed in HEK293 cells assessed as reduction in [3]5-HT uptake. Format: cell-based. The procedure, abridged:
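hSERT cDNA in pcDNA3.1, transfected into HEK-293 MSR cells (DMEM, 10% FCS, penicillin/streptomycin, 6 µg/mL Geneticin, 37 °C, 5% CO2). Cells detached with Versene and trypsin/EDTA and seeded into plates. [3H]5-HT uptake measured per an earlier described method, with HEK-293 MSR cells used in place of COS-1. Ki reported.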

The subject of a further experiment is HEK293. The experiment is described as follows: Ratio of Ki for human SERT expressed in HEK293 cells to IC50 for MPO chlorination activity (unknown origin). Format: cell-based.
In experiment [3] the target is T2, Myeloperoxidase (Homo sapiens) (UniProt P05164).
T2 sequence (whole entry): T1 sequence (P05164 whole entry)
The experiment is described as follows: Inhibition of human polymorphonuclear leukocyte MPO assessed as apparent bi-molecular rate constant for PorFe(4)=O radical reduction for 0.001 to 2.681 secs by stopped-flow spectroscopic analysis. The procedure, abridged: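 Purified MPO (purity index A430/A280 ≥0.86) at 8 µM was premixed with 80 µM H2O2. Reaction in 200 mM phosphate, pH 7.4, 25 °C, 2% DMSO final. kobs taken as the mean of ≥3 runs. Second-order constant derived from the slope of kobs versus concentration.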

For experiment [4], the target named is T2, Myeloperoxidase (Homo sapiens). In words: Inhibition of human polymorphonuclear leukocyte MPO assessed as apparent bimolecular rate constant for PorFe(4)-OH reduction for 4.01 to 31.32 secs by stopped-flow spectroscopic analysis. The procedure, abridged: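 Single-exponential fits gave kobs, as the mean of ≥3 runs, with substrate at least 5-fold over enzyme. Conditions were 200 mM phosphate, pH 7.4, 25 °C, 2% DMSO final. Apparent second-order constant taken from the slope of kobs versus concentration.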

Experiment [5] shares this target. The experiment is described as follows: Inhibition of human polymorphonuclear leukocyte MPO assessed as ratio of apparent bi-molecular rate constant for PorFe(4)=O radical reduction to PorFe(4)-OH reduction by stopped-flow spectroscopic analysis.

Chain of Sodium-dependent serotonin transporter (P31645 whole entry): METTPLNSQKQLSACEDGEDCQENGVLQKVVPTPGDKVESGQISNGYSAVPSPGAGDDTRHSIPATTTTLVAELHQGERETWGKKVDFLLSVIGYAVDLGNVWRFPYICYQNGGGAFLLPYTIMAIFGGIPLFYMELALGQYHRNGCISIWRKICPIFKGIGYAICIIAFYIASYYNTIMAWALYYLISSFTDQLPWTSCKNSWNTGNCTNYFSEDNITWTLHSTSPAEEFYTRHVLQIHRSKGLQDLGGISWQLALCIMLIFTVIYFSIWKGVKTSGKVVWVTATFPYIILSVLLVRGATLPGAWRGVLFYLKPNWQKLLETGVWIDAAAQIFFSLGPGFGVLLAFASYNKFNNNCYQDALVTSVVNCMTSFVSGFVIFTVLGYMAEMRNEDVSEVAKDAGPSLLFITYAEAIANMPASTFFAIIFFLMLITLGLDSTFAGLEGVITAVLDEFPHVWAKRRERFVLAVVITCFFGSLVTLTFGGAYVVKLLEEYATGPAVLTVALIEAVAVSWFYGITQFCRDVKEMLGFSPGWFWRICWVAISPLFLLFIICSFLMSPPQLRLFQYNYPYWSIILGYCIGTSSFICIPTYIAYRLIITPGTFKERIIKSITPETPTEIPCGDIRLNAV

`c1ccc(CN2CCN(Cc3ccccc3)CC2)cc1`: the IC50 at Myeloperoxidase is over 10 µM. Besides, the Activity in experiment [1] came to 996 mV.
As for `Oc1ccccc1CNCCc1ccccc1F`, at Myeloperoxidase, the IC50 was 0.67 µM. In addition, the Activity in experiment [1] came out at 948 mV.
Turning to `COc1ccccc1CCNCc1ccccc1`, in experiment [1], the Activity is over 1.2 V.
Take `Oc1ccccc1CCNCc1ccccc1F`: the IC50 on Myeloperoxidase turned out to be 0.7 µM. The Activity in experiment [1] was 856 mV.
For `Fc1ccccc1CN1CCN(Cc2ccccc2F)CC1`, the IC50 on Myeloperoxidase was over 10 µM. The Activity in experiment [1] is 1100 mV.
The matching figures for `Oc1ccccc1CNCCc1c[nH]c2ccc(F)cc12`: 0.085 µM and 902 mV.
The like results for `Oc1ccccc1CCCNCc1ccc(F)cc1` were, in that order, 0.49 µM and 869 mV.
Turning to `Fc1ccc2[nH]cc(CCCNCc3ccccc3)c2c1`, the Ki in experiment [2] came out at 0.05 µM. Further, the Ratio in the experiment with HEK293 worked out at 4.1.
Take `COc1ccccc1CCCNCc1ccccc1`: the Activity in experiment [1] is over 1.2 V.
Take `Oc1ccccc1CCCNCc1ccccc1O`: the IC50 on Myeloperoxidase is 0.35 µM. Besides, the Kapp in experiment [3] was found to be 1.5 ×10⁶ /M/s; in experiment [4], 4.8 ×10³ /M/s. Besides, the Ki in experiment [2] turned out to be 11 µM. The Ratio came to 313 in experiment [5] and 31.4 with HEK293. Moreover, in experiment [1], the Activity was found to be 844 mV.
With `COc1ccccc1CCNCc1ccccc1O`, the IC50 at Myeloperoxidase worked out at 1.85 µM. The Activity in experiment [1] worked out at 907 mV.
For `Oc1ccccc1CNCCCc1c[nH]c2ccc(F)cc12`, the IC50 on Myeloperoxidase was found to be 0.054 µM. Further, the results for the Kapp in experiment [3] and in experiment [4] were 1.4 ×10⁷ /M/s and 3.5 ×10³ /M/s, respectively. The Ki in experiment [2] came to 0.8 µM. Besides, the Ratio in experiment [5] was 4000; with HEK293 it was 14.8. Moreover, in experiment [1], the Activity amounted to 872 mV.
`Oc1ccccc1CNCCCc1ccccc1`: at Myeloperoxidase, the IC50 is 1.2 µM. Moreover, the Activity in experiment [1] worked out at 928 mV.
As for `Fc1cccc(CN2CCN(Cc3cccc(F)c3)CC2)c1`, the IC50 on Myeloperoxidase was over 10 µM. Moreover, in experiment [1], the Activity was found to be 1060 mV.
`Oc1ccccc1CN1CCN(Cc2ccccc2O)CC1`: the IC50 at Myeloperoxidase was 1.4 µM. For the same molecule, in experiment [1], the Activity came to 1070 mV.
The matching figures for `Oc1ccccc1CC1CCCNC1` (centres undefined): over 10 µM and 960 mV.
The like results for `Oc1ccccc1CCNCc1ccccc1` were, in that order, 2.7 µM and 897 mV.
Take `Oc1ccccc1CCNCc1ccccc1O`: at Myeloperoxidase, the half-inhibitory concentration (IC50) turned out to be 0.65 µM. Further, in experiment [1], the Activity stood at 870 mV.
Take `COc1ccccc1CCNCc1cccc(F)c1`: the Activity in experiment [1] is over 1.2 V.
On to `Oc1ccccc1CCCNCc1ccccc1F`, for which the IC50 at Myeloperoxidase was 0.27 µM. The values for the Kapp in experiment [3] and in experiment [4] were 5.7 ×10⁶ /M/s and 1.4 ×10³ /M/s, respectively. For the same molecule, the Ki in experiment [2] amounted to 14 µM. In addition, the Ratio in experiment [5] is 4070; in the experiment with HEK293, 51.8. Moreover, the Activity in experiment [1] amounted to 833 mV.
Turning to `Oc1ccccc1CNCCc1ccccc1`, on Myeloperoxidase, the IC50 was found to be 0.7 µM. Also, in experiment [1], the Activity was 973 mV.
With `COc1ccccc1CCCNCc1ccc(F)cc1`, the Activity in experiment [1] was over 1.2 V.
Same read-out and setting: the same measure for `c1ccc(CN2CCCN(Cc3ccccc3)C2)cc1`: over 1.2 V.
For the molecule `COc1ccccc1CCCNCc1ccccc1O`, on Myeloperoxidase, the concentration for half-maximal inhibition (IC50) amounted to 2.5 µM. Besides, the Activity in experiment [1] was 871 mV.
Consider `Fc1ccc(CN2CCN(Cc3ccc(F)cc3)CC2)cc1`, for which, on Myeloperoxidase, the IC50 is over 10 µM. Further, in experiment [1], the Activity turned out to be 1020 mV.
Take `Oc1ccccc1CN1CCCCC1`: the IC50 at Myeloperoxidase was over 10 µM. Further, the Activity in experiment [1] came to 953 mV.
Turning to `O=C1N(Cc2ccccc2)CCCN1Cc1ccccc1`, the Activity in experiment [1] is over 1.2 V.
On to `COc1ccccc1CCCNCc1cccc(F)c1`, for which the Activity in experiment [1] is over 1.2 V.
As for `c1ccc(CCCNCc2ccccc2)cc1`, the Activity in experiment [1] is over 1.2 V.
Regarding `Oc1ccccc1CNCCCc1ccccc1F`, the IC50 at Myeloperoxidase came out at 0.37 µM. Also, the Activity in experiment [1] turned out to be 902 mV.
In the case of `Oc1ccccc1CCNCc1cccc(F)c1`, on Myeloperoxidase, the IC50 came to 0.66 µM. The Activity in experiment [1] worked out at 807 mV.
For `COc1ccccc1CCNCc1ccccc1F`, the Activity in experiment [1] is over 1.2 V.
On the same count and under the same terms, the same measure for `COc1ccccc1CCCNCc1ccccc1F`: over 1.2 V; for `c1ccc(CCNCc2ccccc2)cc1`: over 1.2 V; for `COc1ccccc1CCNCc1ccc(F)cc1`: over 1.2 V.
Take `Oc1ccccc1CCCNCc1ccccc1`: the IC50 at Myeloperoxidase was determined as 0.36 µM. Further, in experiment [1], the Activity was found to be 825 mV.
Turning to `Oc1ccccc1CCCNCc1cccc(F)c1`, the IC50 at Myeloperoxidase came to 0.37 µM. The Activity in experiment [1] was found to be 820 mV.
Take `Oc1ccccc1CCNCc1ccc(F)cc1`: the concentration for half-maximal inhibition (IC50) at Myeloperoxidase was 1.16 µM. Moreover, in experiment [1], the Activity turned out to be 865 mV.
